# Test system: not listed separately
# Assay: Cytotoxicity against […] G144 […] cells
# Format: cell-based
row,Structure (SMILES),CC50
1,c1ccc(-c2nc3ccncc3s2)c(OCCC2CCOCC2)c1,> 50 µM
2,c1ccc(Oc2ccccc2-c2nc3ccncc3s2)cc1,> 50 µM
3,COc1ccccc1-c1nn2cnnc2s1,> 80 µM
4,c1ccc(Oc2ncccc2-c2nn3cnnc3s2)cc1,> 50 µM
5,CCOc1ccccc1-c1nn2cnnc2s1,> 65 µM
6,CC(=O)Nc1ccc(Oc2ccccc2-c2nc3ccncc3s2)cc1,> 50 µM
7,COc1ccccc1-c1nc2ccncc2s1,> 50 µM
8,c1cc2c(c(-c3nc4ccncc4s3)c1)OCC2,> 50 µM
9,c1ccc(Oc2ccccc2-c2nn3cnnc3s2)cc1,> 50 µM
10,c1cc2c(c(-c3nn4cnnc4s3)c1)OCC2,> 50 µM
11,c1ccc(Oc2ncccc2-c2nc3ccncc3s2)cc1,> 50 µM
12,CC(=O)Nc1ccc(Oc2ncccc2-c2nc3ccncc3s2)cc1,> 50 µM
13,c1ccc(-c2nn3cnnc3s2)c(OCCC2CCOCC2)c1,> 50 µM
14,CCOc1ccccc1-c1nc2ccncc2s1,> 50 µM

# Test system: JC polyomavirus
# Assay: Antiviral activity against JC polyomavirus infected in […] G144 […] cells assessed as reduction in late viral protein and viral capsid protein VP1 incubated for 72 hrs by branched DNA assay
# Format: functional, organism-based
# Summary of the method: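 G144 […] cells plated on poly-ornithine (0.005%)/laminin (10 µg/ml)-coated flasks, infected with MAD4 JCV at MOI = 1 TCID₅₀ for 24 hr, then replated at 5,000 cells/well in differentiation medium. Compounds added in DMSO (0.5% final) for 72 hr. Lysates denatured with NaOH at 52°C for 30 min; VP1 DNA measured by bDNA capture probes. EC50 from four-parameter curve fit.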
row,Structure (SMILES),EC50
1,c1ccc(-c2nc3ccncc3s2)c(OCCC2CCOCC2)c1,7.7 µM
2,c1ccc(Oc2ccccc2-c2nc3ccncc3s2)cc1,36 µM
3,COc1ccccc1-c1nn2cnnc2s1,> 60 µM
4,c1ccc(Oc2ncccc2-c2nn3cnnc3s2)cc1,76 µM
5,CCOc1ccccc1-c1nn2cnnc2s1,44 µM
6,CC(=O)Nc1ccc(Oc2ccccc2-c2nc3ccncc3s2)cc1,48 µM
7,COc1ccccc1-c1nc2ccncc2s1,1.5 µM
8,c1cc2c(c(-c3nc4ccncc4s3)c1)OCC2,0.26 µM
9,c1ccc(Oc2ccccc2-c2nn3cnnc3s2)cc1,34 µM
10,c1cc2c(c(-c3nn4cnnc4s3)c1)OCC2,> 16 µM
11,c1ccc(Oc2ncccc2-c2nc3ccncc3s2)cc1,3.8 µM
12,CC(=O)Nc1ccc(Oc2ncccc2-c2nc3ccncc3s2)cc1,40 µM
13,c1ccc(-c2nn3cnnc3s2)c(OCCC2CCOCC2)c1,15 µM
14,CCOc1ccccc1-c1nc2ccncc2s1,7.4 µM

# Test system: not listed separately
# Assay: Inhibition of helicase activity of BK polyomavirus LTAg (E265 to D629 residues) expressed in Escherichia coli using Cy5/BHQ3 dsDNA pre-incubated for 20 mins and measured after 120 to 180 mins by fluorescence based assay
# Design: species or system Betapolyomavirus hominis
row,IC50,Structure (SMILES)
1,> 80 µM,COc1ccccc1-c1nc2ccnc(N)c2s1
2,24 µM,COc1ccc(-c2nn3cnnc3s2)c(OC)c1
3,> 80 µM,Nc1ccccc1-c1nn2cnnc2s1
4,> 80 µM,COc1cccc(-c2nn3cnnc3s2)c1OC
5,> 80 µM,COc1cccc(OC)c1-c1nn2cnnc2s1
6,17 µM,c1ccc(-c2nn3cnnc3s2)c(OCC2CCOCC2)c1
7,> 80 µM,Cc1ccccc1-c1nn2cnnc2s1
8,24 µM,c1cc2c(c(-c3nn4cnnc4s3)c1)OCCC2
9,> 80 µM,CN(C)c1ccccc1-c1nn2cnnc2s1
10,7.3 µM,c1ccc(Oc2ccncc2-c2nn3cnnc3s2)cc1
11,> 80 µM,CCOc1ccccc1-c1nc2cnccc2s1
12,42 µM,N#CCCCOc1ccccc1-c1nn2cnnc2s1
13,> 80 µM,CNc1cc2nc(-c3ccccc3OC)sc2cn1
14,> 80 µM,Oc1ccccc1-c1nn2cnnc2s1
15,73 µM,c1ccc(-c2nn3cnnc3s2)c(OCCN2CCOCC2)c1
16,> 80 µM,c1ccc(C2CC2)c(-c2nn3cnnc3s2)c1
17,63 µM,COCCOc1ccccc1-c1nn2cnnc2s1
18,8.7 µM,COc1ccccc1-c1nc2cc(N)ncc2s1
19,> 80 µM,COc1ccccc1Cc1nn2cnnc2s1
20,> 80 µM,c1ccc(Oc2ncncc2-c2nn3cnnc3s2)cc1
21,53 µM,Oc1ccccc1-c1nc2ccncc2s1

row,Structure (SMILES),IC50
1,c1ccc(-c2nc3ccncc3s2)c(OCCC2CCOCC2)c1,11 µM
2,c1ccc(Oc2ccccc2-c2nc3ccncc3s2)cc1,10.2 µM
3,COc1ccccc1-c1nn2cnnc2s1,29 µM
4,c1ccc(Oc2ncccc2-c2nn3cnnc3s2)cc1,11 µM
5,CC(=O)Nc1ccc(Oc2ccccc2-c2nc3ccncc3s2)cc1,1.6 µM
6,COc1ccccc1-c1nc2ccncc2s1,10.7 µM
7,c1cc2c(c(-c3nc4ccncc4s3)c1)OCC2,15 µM
8,c1ccc(Oc2ccccc2-c2nn3cnnc3s2)cc1,3.7 µM
9,c1cc2c(c(-c3nn4cnnc4s3)c1)OCC2,21 µM
10,c1ccc(Oc2ncccc2-c2nc3ccncc3s2)cc1,1.3 µM
11,c1ccc(-c2nn3cnnc3s2)c(OCCC2CCOCC2)c1,8.4 µM
12,CCOc1ccccc1-c1nc2ccncc2s1,8 µM

# Biological target: T1, Large T antigen (JC polyomavirus, UniProt P03072)
# T1 sequence (P03072 whole entry): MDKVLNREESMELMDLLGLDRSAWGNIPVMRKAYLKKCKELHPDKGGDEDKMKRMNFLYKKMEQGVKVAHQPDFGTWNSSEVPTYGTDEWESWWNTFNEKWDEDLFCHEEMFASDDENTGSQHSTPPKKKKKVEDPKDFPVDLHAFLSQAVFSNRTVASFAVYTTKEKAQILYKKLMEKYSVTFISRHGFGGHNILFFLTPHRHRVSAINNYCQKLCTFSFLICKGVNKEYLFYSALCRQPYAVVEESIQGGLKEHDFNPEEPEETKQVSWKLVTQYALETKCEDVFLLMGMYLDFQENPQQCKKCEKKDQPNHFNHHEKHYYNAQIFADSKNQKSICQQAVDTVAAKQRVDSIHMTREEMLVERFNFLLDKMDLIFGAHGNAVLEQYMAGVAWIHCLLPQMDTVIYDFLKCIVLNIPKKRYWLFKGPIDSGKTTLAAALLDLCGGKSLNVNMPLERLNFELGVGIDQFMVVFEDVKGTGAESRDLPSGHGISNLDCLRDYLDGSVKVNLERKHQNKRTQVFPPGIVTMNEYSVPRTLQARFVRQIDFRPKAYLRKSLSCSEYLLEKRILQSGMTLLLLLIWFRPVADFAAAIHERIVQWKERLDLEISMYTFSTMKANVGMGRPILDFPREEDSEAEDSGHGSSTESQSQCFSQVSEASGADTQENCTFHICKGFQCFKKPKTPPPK
# Assay: Inhibition of helicase activity of JC polyomavirus LTAg (E264 to D628 residues) expressed in Escherichia coli using Cy5/BHQ3 dsDNA pre-incubated for 20 mins and measured after 120 to 180 mins by fluorescence based assay
row,IC50,Structure (SMILES)
1,> 80 µM,COc1ccccc1-c1nc2ccnc(N)c2s1
2,18 µM,COc1ccc(-c2nn3cnnc3s2)c(OC)c1
3,> 80 µM,Nc1ccccc1-c1nn2cnnc2s1
4,62 µM,COc1cccc(-c2nn3cnnc3s2)c1OC
5,> 80 µM,COc1cccc(OC)c1-c1nn2cnnc2s1
6,6.3 µM,c1ccc(-c2nn3cnnc3s2)c(OCC2CCOCC2)c1
7,> 80 µM,Cc1ccccc1-c1nn2cnnc2s1
8,15.5 µM,c1cc2c(c(-c3nn4cnnc4s3)c1)OCCC2
9,> 80 µM,CN(C)c1ccccc1-c1nn2cnnc2s1
10,5.5 µM,c1ccc(Oc2ccncc2-c2nn3cnnc3s2)cc1
11,> 80 µM,CCOc1ccccc1-c1nc2cnccc2s1
12,25 µM,N#CCCCOc1ccccc1-c1nn2cnnc2s1
13,> 80 µM,CNc1cc2nc(-c3ccccc3OC)sc2cn1
14,> 80 µM,Oc1ccccc1-c1nn2cnnc2s1
15,52 µM,c1ccc(-c2nn3cnnc3s2)c(OCCN2CCOCC2)c1
16,> 80 µM,c1ccc(C2CC2)c(-c2nn3cnnc3s2)c1
17,28.5 µM,COCCOc1ccccc1-c1nn2cnnc2s1
18,4.3 µM,COc1ccccc1-c1nc2cc(N)ncc2s1
19,> 80 µM,COc1ccccc1Cc1nn2cnnc2s1
20,> 80 µM,c1ccc(Oc2ncncc2-c2nn3cnnc3s2)cc1
21,37 µM,Oc1ccccc1-c1nc2ccncc2s1

row,Structure (SMILES),IC50
1,c1ccc(-c2nc3ccncc3s2)c(OCCC2CCOCC2)c1,9.6 µM
2,c1ccc(Oc2ccccc2-c2nc3ccncc3s2)cc1,10.5 µM
3,COc1ccccc1-c1nn2cnnc2s1,19.4 µM
4,c1ccc(Oc2ncccc2-c2nn3cnnc3s2)cc1,8.8 µM
5,CCOc1ccccc1-c1nn2cnnc2s1,18 µM
6,CC(=O)Nc1ccc(Oc2ccccc2-c2nc3ccncc3s2)cc1,0.9 µM
7,COc1ccccc1-c1nc2ccncc2s1,5 µM
8,c1cc2c(c(-c3nc4ccncc4s3)c1)OCC2,8.7 µM
9,c1ccc(Oc2ccccc2-c2nn3cnnc3s2)cc1,4.9 µM
10,c1cc2c(c(-c3nn4cnnc4s3)c1)OCC2,13.5 µM
11,c1ccc(Oc2ncccc2-c2nc3ccncc3s2)cc1,1.4 µM
12,CC(=O)Nc1ccc(Oc2ncccc2-c2nc3ccncc3s2)cc1,0.6 µM
13,c1ccc(-c2nn3cnnc3s2)c(OCCC2CCOCC2)c1,5.8 µM
14,CCOc1ccccc1-c1nc2ccncc2s1,9.1 µM

# From ChEMBL document CHEMBL4428043, “Fragment-Based Discovery of Dual JC Virus and BK Virus Helicase Inhibitors” (J Med Chem, 2016)
